In ChEMBL document CHEMBL1131499, “Molecular features associated with polyamine modulation of NMDA receptors” (J Med Chem, 1998):

Key:
[1] = Dissociation constant (pK1)
[2] = Dissociation constant (pK2)
[3] = Partition coefficient (logP)
[4] = target: Glutamate NMDA receptor (Rattus norvegicus) (UniProt P35439+Q00959+Q00960+Q00961+Q62645+Q8VHN2+Q9R1M7); assay: Enhanced binding of [3H]MK-801 to N-methyl-D-aspartate glutamate receptor in presence of spermine; type: protein-complex assay
Summary of the method: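 Forebrain membranes (minus cerebellum and brainstem) from adult male Sprague–Dawley rats, prepared by buffy-coat centrifugation in 5 mM HEPES/4.5 mM Tris pH 7.6 with EDTA washes, then stored frozen. About 50 μg protein incubated with [³H]MK-801 (final 4–4.5 nM) plus spermine, without added glutamate or glycine, for 2 h at room temperature. Filtered on polyethylenimine-soaked glass fiber filters. Nonspecific binding defined with 100 μM PCP; counted by scintillation.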

| SMILES | pKa [1] | pKa [2] | ΔpK [3] | Sp Max [4] |
| --- | --- | --- | --- | --- |
| CNCCCNC | 10.7 | 8.68 | 2.02 | 16% |
| CNCCCN | 10.7 | 8.66 | 2.01 | 15% |
| NCCCN | 10.6 | 8.69 | 1.86 | 22% |
| CC(C)(CN)CN | 10.2 | 7.81 | 2.37 | 5% |
| OCCNC1CCN(Cc2ccccc2)CC1 | 9.24 | 6.67 | 2.57 | – |
| C1CCN(CCCN2CCCCC2)CC1 | 10.4 | 8.33 | 2.06 | – |
| CN(C)CCCN(C)C | 9.81 | 7.77 | – | 22% |
| NCCCNCCO | 10.3 | 8.19 | 2.09 | 16% |
| CNCC(C)CNC | 10.6 | 8.29 | 2.26 | 11% |
| C=CCN(CC=C)CCCN(CC=C)CC=C | 8.8 | 6.96 | 1.84 | – |
| CC1(C)CC(NCCO)CC(C)(C)N1 | 10.5 | 7.42 | 3.1 | – |
| C1CCN(C2CCNCC2)CC1 [[1,4']Bipiperidinyl] | 10.7 | 7.97 | 2.76 | – |
| CC1(C)CC(N)CC(C)(C)N1 | 10.6 | 7.9 | 2.73 | – |
| CN1CC2CC1C[C@@H](N)C2 (stereo not given in full) | – | – | – | 8% |
| CN1CC2CC1C[C@H](N)C2 (stereo not given in full) | – | – | – | 13% |
| NCC(O)CN | – | 8.14 | 1.54 | 35% |
| CNC1CCN(C)CC1 | 10.1 | 7.34 | 2.75 | 2% |
| NCC(=O)CN | 8.32 | 6.89 | 1.43 | 72% |
| NC1CCNCC1 | 10.6 | 8.1 | 2.53 | 12% |
| NC1CCN(Cc2ccccc2)CC1 | 9.79 | 7.05 | 2.74 | – |
| CN(C)C1CC(C)(C)NC(C)(C)C1 | 10.6 | 7.67 | 2.89 | – |
| CN(C)C1CCNCC1 | 10.7 | 7.71 | 2.95 | 44% |
| CN(C)CC(C)(C)CN | 10.3 | 7.13 | 3.15 | – |
